How the values were obtained:
Canis familiaris [1] = experiment: Conduction time for ventricular refractory period of the second premature stimulus was tested in dogs at a dose of 1.0 mg/kg through intravenous administration. (baseline value- 123+/-4); format: functional, Canis lupus familiaris, Cardiac ventricle
Canis familiaris [2] = experiment: Conduction time from Q wave to T wave of lead II electrocardiogram corrected for heart rate was tested in dogs at a dose of 1.0 mg/kg through intravenous administration. (baseline value- 352+/-7); format: functional, Canis lupus familiaris
Oryctolagus cuniculus [3] = organism: Oryctolagus cuniculus; experiment: Tested for effective refractory period measured at a pacing rate of 3 Hz in vitro with rabbit heart tissue preparations.; format: functional; parameters: unit: %
Method in brief: (§1)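 Isolated rabbit heart tissues, all from one heart, each its own baseline; 2 h equilibration, perfusate changed every 15 min, basal stimulation 2 Hz between measurements. Exposed to 10^-7, 10^-6 and 10^-5 M drug, 15 min each; values reported at 10^-5 M as percent change from baseline. Drug solutions prepared daily in glass-distilled water. Force and rate recorded on polygraph.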

Canis familiaris [4] = experiment: Conduction time for ventricular refractory period of the first premature stimulus was tested in dogs at a dose of 1.0 mg/kg through intravenous administration. (baseline value- 137+/-4); format: functional, Canis lupus familiaris, Cardiac ventricle
Canis familiaris [5] = experiment: Compound was tested in vivo in dogs at a dose of 0.3 mg/kg through intravenous route and time at which sustained ventricular arrhythmias were induced was recorded.(Base line value-3); format: functional, Canis lupus familiaris, Cardiac ventricle
Method in brief: (§2)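 Dogs with myocardial infarction were studied 3-9 days after infarction. They were reanesthetized with pentobarbital, ventilated, and electrodes were placed via thoracotomy; blood gases were monitored. Control ERPs and reproducible inducibility were set by programmed electrical stimulation, then cumulative iv doses were given. Agents were in glass-distilled water or NaOH-neutralized saline (pH 6.7-7.0). Animals were counted per category: NI, nonsustained, sustained, VF, or AV block preventing atrial pacing.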

Canis familiaris [6] = experiment: Conduction time from the atrium to His bundle was tested in dogs at a dose of 0.1 mg/kg through intravenous administration. (baseline value- 73+/-3 ); format: functional, Canis lupus familiaris
Canis familiaris [7] = experiment: Conduction time from the His bundle to the onset of ventricular depolarizations was tested in dogs at a dose of 1.0 mg/kg through intravenous administration. (baseline value- 17+/-1 ); format: functional, Canis lupus familiaris, Cardiac ventricle
Canis familiaris [8] = experiment: Compound was tested in vivo in dogs at a dose of 0.1 mg/kg through intravenous route and number of animals in which ventricular fibrillation was induced was recorded.(Base line value-6)
Oryctolagus cuniculus [9] = organism: Oryctolagus cuniculus; experiment: Tested for effective refractory period measured at a pacing rate of 1 Hz in vitro with rabbit heart tissue preparations.; format: functional; method in brief: as §1
Canis familiaris [10] = experiment: Conduction time from the His bundle to the onset of ventricular depolarizations was tested in dogs at a dose of 0.1 mg/kg through intravenous administration. (baseline value- 17+/-1 ); format: functional, Canis lupus familiaris, Cardiac ventricle
Canis familiaris [11] = experiment: Compound was tested in vivo in dogs at a dose of 1.0 mg/kg through intravenous route and time at which sustained ventricular arrhythmias were induced was recorded.(Base line value-3); format: functional, Canis lupus familiaris, Cardiac ventricle; method in brief: as §2
Canis familiaris [12] = experiment: Compound was tested in vivo in dogs at a dose of 1.0 mg/kg through intravenous route and time at which ventricular arrhythmias were not indicible was recorded.(Base line value-1); format: functional, Canis lupus familiaris, Cardiac ventricle; method in brief: as §2
Canis familiaris [13] = experiment: Conduction time from the atrium to His bundle was tested in dogs at a dose of 1.0 mg/kg through intravenous administration. (baseline value- 73+/-3 ); format: functional, Canis lupus familiaris
Canis familiaris [14] = experiment: Conduction time from Q wave to T wave of lead II electrocardiogram corrected for heart rate was tested in dogs at a dose of 0.1 mg/kg through intravenous administration. (baseline value- 352+/-7); format: functional, Canis lupus familiaris
Canis familiaris [15] = experiment: Compound was tested in vivo in dogs at a dose of 0.1 mg/kg through intravenous route and time at which ventricular arrhythmias were not indicible was recorded.(Base line value-1); format: functional, Canis lupus familiaris, Cardiac ventricle; method in brief: as §2
Canis familiaris [16] = experiment: Conduction time from Q wave to T wave of lead II electrocardiogram corrected for heart rate was tested in dogs at a dose of 0.3 mg/kg through intravenous administration. (baseline value- 352+/-7); format: functional, Canis lupus familiaris
Oryctolagus cuniculus [17] = organism: Oryctolagus cuniculus; experiment: Tested for force of contraction measured in mg at a pacing rate of 2 Hz in vitro with rabbit heart tissue preparations.; format: functional; method in brief: as §1
Canis familiaris [18] = experiment: Conduction time from the atrium to His bundle was tested in dogs at a dose of 0.3 mg/kg through intravenous administration. (baseline value- 73+/-3 ); format: functional, Canis lupus familiaris
Oryctolagus cuniculus [19] = organism: Oryctolagus cuniculus; experiment: Tested for conduction time measured at a pacing rate of 3 Hz in vitro with rabbit heart tissue preparations.; format: functional; method in brief: as §1
Canis familiaris [20] = experiment: Conduction time from the His bundle to the onset of ventricular depolarizations was tested in dogs at a dose of 0.3 mg/kg through intravenous administration. (baseline value- 17+/-1 ); format: functional, Canis lupus familiaris, Cardiac ventricle
Canis familiaris [21] = experiment: Compound was tested in vivo in dogs at a dose of 0.1 mg/kg through intravenous route and time at which nonsustained ventricular arrhythmias were induced was recorded.(Base line value-1); format: functional, Canis lupus familiaris, Cardiac ventricle; method in brief: as §2
Canis familiaris [22] = experiment: Conduction time for ventricular refractory period of the second premature stimulus was tested in dogs at a dose of 0.3 mg/kg through intravenous administration. (baseline value- 123+/-4); format: functional, Canis lupus familiaris, Cardiac ventricle
Canis familiaris [23] = experiment: Compound was tested in vivo in dogs at a dose of 0.3 mg/kg through intravenous route and time at which nonsustained ventricular arrhythmias were induced was recorded.(Base line value-1); format: functional, Canis lupus familiaris, Cardiac ventricle; method in brief: as §2
Canis familiaris [24] = experiment: Conduction time for ventricular refractory period of the first premature stimulus was tested in dogs at a dose of 0.3 mg/kg through intravenous administration. (baseline value- 137+/-4); format: functional, Canis lupus familiaris, Cardiac ventricle
Canis familiaris [25] = experiment: Compound was tested in vivo in dogs at a dose of 1.0 mg/kg through intravenous route and time at which nonsustained ventricular arrhythmias were induced was recorded.(Base line value-1); format: functional, Canis lupus familiaris, Cardiac ventricle; method in brief: as §2
Canis familiaris [26] = experiment: Conduction time for ventricular refractory period of the second premature stimulus was tested in dogs at a dose of 0.1 mg/kg through intravenous administration. (baseline value- 123+/-4); format: functional, Canis lupus familiaris, Cardiac ventricle
Canis familiaris [27] = experiment: Compound was tested in vivo in dogs at a dose of 0.1 mg/kg through intravenous route and time at which sustained ventricular arrhythmias were induced was recorded.(Base line value-3); format: functional, Canis lupus familiaris, Cardiac ventricle; method in brief: as §2
Canis familiaris [28] = experiment: Conduction time for ventricular refractory period of the first premature stimulus was tested in dogs at a dose of 0.1 mg/kg through intravenous administration. (baseline value- 137+/-4); format: functional, Canis lupus familiaris, Cardiac ventricle
Canis familiaris [29] = experiment: Compound was tested in vivo in dogs at a dose of 1.0 mg/kg through intravenous route and time at which ventricular fibrillation was induced was recorded.(Base line value-6); format: functional, Canis lupus familiaris, Cardiac ventricle; method in brief: as §2
Canis familiaris [30] = experiment: Compound was tested in vivo in dogs at a dose of 0.3 mg/kg through intravenous route and time at which ventricular arrhythmias were not indicible was recorded.(Base line value-1); format: functional, Canis lupus familiaris, Cardiac ventricle; method in brief: as §2
Canis familiaris [31] = experiment: Compound was tested in vivo in dogs at a dose of 0.3 mg/kg through intravenous route and time at which ventricular fibrillation was induced was recorded.(Base line value-6); format: functional, Canis lupus familiaris, Cardiac ventricle; method in brief: as §2
Oryctolagus cuniculus [32] = organism: Oryctolagus cuniculus; experiment: Tested for conduction time measured at a pacing rate of 1 Hz in vitro with rabbit heart tissue preparations.; format: functional; method in brief: as §1
Oryctolagus cuniculus [33] = organism: Oryctolagus cuniculus; experiment: Tested for rate automaticity measured in beats per minute from unpaced right atria of rabbit heart.; format: functional; method in brief: as §1

CCCCCCCN(CC)CCCC(O)c1ccc(NS(C)(=O)=O)cc1 (stereo not drawn) [IBUTILIDE]
Time (Canis familiaris [1]): 128 ms | Time (Canis familiaris [2]): 364 ms | ERP3 (Oryctolagus cuniculus [3]): 15.8 | Time (Canis familiaris [4]): 146 ms | Time (Canis familiaris [5]): 0 animals | Time (Canis familiaris [6]): 73 ms | Time (Canis familiaris [7]): 17 ms | number of animals (Canis familiaris [8]): 1 animals | ERP1 (Oryctolagus cuniculus [9]): 18 | Time (Canis familiaris [10]): 16 ms | Time (Canis familiaris [11]): 0 animals | Time (Canis familiaris [12]): 4 animals | Time (Canis familiaris [13]): 77 ms | Time (Canis familiaris [14]): 372 ms | Time (Canis familiaris [15]): 3 animals | Time (Canis familiaris [16]): 387 ms | FOC (Oryctolagus cuniculus [17]): 1.9 | Time (Canis familiaris [18]): 75 ms | CT3 (Oryctolagus cuniculus [19]): 31.2 | Time (Canis familiaris [20]): 17 ms | Time (Canis familiaris [21]): 5 animals | Time (Canis familiaris [22]): 139 ms | Time (Canis familiaris [23]): 2 animals | Time (Canis familiaris [24]): 154 ms | Time (Canis familiaris [25]): 2 animals | Time (Canis familiaris [26]): 137 ms | Time (Canis familiaris [27]): 2 animals | Time (Canis familiaris [28]): 151 ms | Time (Canis familiaris [29]): 1 animals | Time (Canis familiaris [30]): 5 animals | Time (Canis familiaris [31]): 2 animals | CT1 (Oryctolagus cuniculus [32]): 14.6 | Rate (Oryctolagus cuniculus [33]): -22

Source: ChEMBL document CHEMBL1125736, “N-[(omega-amino-1-hydroxyalkyl)phenyl]methanesulfonamide derivatives with class III antiarrhythmic activity” (1991)
